From ChEMBL document CHEMBL1145747, “Potent inhibition of NTPase/helicase of the West Nile Virus by ring-expanded ("fat") nucleoside analogues” (J Med Chem, 2003)
≈ marks a conversion by molar mass, not a printed value.

Experiments:
[1] = tested on: West Nile virus; assay: Inhibitory activity determined against west nile virus (WNV) NTPase/helicase (NTPase/helicase Non structural protein 3) using DNA as substrate; assay type: functional
Summary of the method: (§1)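 WNV NTPase/helicase (2 pmol), purified from culture medium of virus-infected Vero E6 cells, unwinding a partially hybridized 32P 5'-labelled duplex (26-mer release strand on 40-mer template; DNA or RNA per line, 4.7 pM nucleotide base). Conditions: ATP at Km (9.5 µM), 20 mM Tris/HCl pH 7.5, 2 mM MgCl2, 30 min at 30 °C. Released strand resolved on TBE-PAGE and its radioactivity counted. IC50 is 50% of compound-free unwinding; representative of three independent experiments.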

[2] = target: T1, ATP-dependent RNA helicase SUPV3L1, mitochondrial (Homo sapiens, UniProt Q8IYB8); assay: Inhibitory activity determined against human Suv3 helicase using DNA as substrate
T1 sequence (Q8IYB8 whole entry): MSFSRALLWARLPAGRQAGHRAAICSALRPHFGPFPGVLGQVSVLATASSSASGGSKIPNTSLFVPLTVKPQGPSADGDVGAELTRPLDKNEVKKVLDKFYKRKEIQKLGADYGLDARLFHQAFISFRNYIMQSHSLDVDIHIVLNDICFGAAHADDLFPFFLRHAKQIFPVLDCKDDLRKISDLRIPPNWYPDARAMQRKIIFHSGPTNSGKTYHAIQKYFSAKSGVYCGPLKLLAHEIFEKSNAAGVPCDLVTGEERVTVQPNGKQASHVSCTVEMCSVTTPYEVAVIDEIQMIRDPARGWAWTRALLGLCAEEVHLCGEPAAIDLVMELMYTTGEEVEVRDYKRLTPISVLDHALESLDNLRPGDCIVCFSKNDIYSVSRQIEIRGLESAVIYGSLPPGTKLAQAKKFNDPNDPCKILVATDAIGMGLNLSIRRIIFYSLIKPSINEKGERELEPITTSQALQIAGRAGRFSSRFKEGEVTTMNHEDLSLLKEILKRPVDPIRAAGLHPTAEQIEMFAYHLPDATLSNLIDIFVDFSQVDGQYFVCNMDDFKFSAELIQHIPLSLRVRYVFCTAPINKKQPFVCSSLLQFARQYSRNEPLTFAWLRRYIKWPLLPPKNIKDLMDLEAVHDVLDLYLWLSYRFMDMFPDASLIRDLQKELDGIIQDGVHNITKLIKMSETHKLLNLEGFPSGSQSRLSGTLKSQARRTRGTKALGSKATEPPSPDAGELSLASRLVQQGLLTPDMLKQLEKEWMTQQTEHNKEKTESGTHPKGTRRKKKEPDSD
Summary of the method: (§2)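 Human Suv3(Δ1-159), expressed in E. coli from pQE60, 0.2 pmol per assay. Substrate: partially hybridized 32P-labelled DNA or RNA duplex (per line), 4.7 pM nucleotide base. Run with ATP at its Km of 4.2 µM in Tris/HCl pH 7.5 with MgCl2, 30 min at 30 °C. Released strand separated by TBE-PAGE and quantified by 32P counting. IC50 is 50% of control unwinding; representative of three experiments.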

[3] = target: T1, ATP-dependent RNA helicase SUPV3L1, mitochondrial; assay: Inhibitory activity against human Suv3 helicase using RNA as substrate; summary of the method: as §2
[4] = tested on: West Nile virus; assay: Inhibitory activity determined against west nile virus (WNV) NTPase/helicase (NTPase/helicase Non structural protein 3) using RNA as substrate; assay type: functional; summary of the method: as §1
[5] = tested on: West Nile virus; assay: Inhibitory activity against west nile virus (WNV) NTPase/helicase (NTPase/helicase Non structural protein 3) using RNA as substrate; assay type: functional; summary of the method: as §1
[6] = tested on: West Nile virus; assay: Inhibitory activity against west nile virus (WNV) NTPase/helicase (NTPase/helicase Non structural protein 3) using DNA as substrate; assay type: functional; summary of the method: as §1

Row | IC50 [1] [µg/mL] | IC50 [2] [µM] | IC50 [3] [µM] | IC50 [4] [µg/mL] | SMILES | ED200 [5] [µg/mL] | ED200 [6] [µg/mL]
1 | 1 (≈ 2.09 µM) | > 1040 | 313 | 10 (≈ 20.9 µM) | CCCCCCCCCCCCNc1nc(=O)c2ncn([C@@H]3O[C@H](CO)[C@@H](O)C3O)c2c(=O)[nH]1 (single isomer, unassigned) |  | 
2 | 3 (≈ 5.91 µM) | 591 | 59.1 | > 500 | CCCCCCCCCCCCCCNc1nc(=O)c2ncn([C@@H]3O[C@H](CO)[C@@H](O)C3O)c2c(=O)[nH]1 (single isomer, unassigned) |  | 
3 | 5 (≈ 8.87 µM) | > 887 | 53.2 | 100 (≈ 177 µM) | CCCCCCCCCCCCCCCCCCNc1nc(=O)c2ncn([C@@H]3O[C@H](CO)[C@@H](O)C3O)c2c(=O)[nH]1 (single isomer, unassigned) |  | 
4 | 250 (≈ 467 µM) | > 933 | 56 | 500 (≈ 933 µM) | CCCCCCCCCCCCCCCCNc1nc(=O)c2ncn([C@@H]3O[C@H](CO)[C@@H](O)C3O)c2c(=O)[nH]1 (single isomer, unassigned) |  | 
5 | > 300 |  |  |  | CCCCCCCNc1nc(=O)c2c(ncn2C2O[C@H](CO)[C@@H](O)C2O)c(=O)[nH]1 (single isomer, unassigned) |  | 
6 | 30 (≈ 66.4 µM) | > 1110 | 1110 | 300 (≈ 664 µM) | CCCCCCCCCCNc1nc(=O)c2ncn([C@@H]3O[C@H](CO)[C@@H](O)C3O)c2c(=O)[nH]1 (single isomer, unassigned) |  | 
7 | > 300 |  |  |  | CCCCCCNc1nc(=O)c2c(ncn2C2O[C@H](CO)[C@@H](O)C2O)c(=O)[nH]1 (single isomer, unassigned) |  | 
8 | 3 (≈ 6.47 µM) | 6.47 | > 1080 | 1.5 (≈ 3.24 µM) | CCCCCCCCCCCCNc1nc(=O)c2c(ncn2[C@H]2C[C@H](O)[C@@H](CO)O2)c(=O)[nH]1 |  | 
9 | > 300 |  |  |  | CCCCCCCCNc1nc(=O)c2ncn([C@@H]3O[C@H](CO)[C@@H](O)C3O)c2c(=O)[nH]1 (single isomer, unassigned) |  | 

Second part, the compound before the results:

Row | SMILES | IC50 [1] [µg/mL] | IC50 [2] [µM] | IC50 [3] [µM] | IC50 [4] [µg/mL] | ED200 [5] [µg/mL] | ED200 [6] [µg/mL]
10 | O=c1nc(NCc2ccccc2)[nH]c(=O)c2c1ncn2C1O[C@H](CO)[C@@H](O)C1O (single isomer, unassigned) | > 500 |  |  |  |  | 
11 | CCCCCCCCCCCCNc1nc(=O)c2c(ncn2[C@@H]2C[C@H](O)[C@@H](CO)O2)c(=O)[nH]1 | 3 (≈ 6.47 µM) | 539 | 324 | 100 (≈ 216 µM) |  | 
12 | CCNc1nc(=O)c2c(ncn2C2O[C@H](CO)[C@@H](O)C2O)c(=O)[nH]1 (single isomer, unassigned) | > 300 |  |  |  |  | 
13 | CN(C)c1nc(=O)c2c(ncn2C2O[C@H](CO)[C@@H](O)C2O)c(=O)[nH]1 (single isomer, unassigned) | > 300 |  |  |  |  | 
14 | CCCCNc1nc(=O)c2c(ncn2C2O[C@H](CO)[C@@H](O)C2O)c(=O)[nH]1 (single isomer, unassigned) | > 300 |  |  |  |  | 
15 | CCCCCCCCCCCCNc1nc(=O)c2c(ncn2Cc2ccc(OC)cc2)c(=O)[nH]1 | 5 (≈ 10.7 µM) | > 1070 | > 1070 | 1 (≈ 2.14 µM) |  | 
16 | O=c1nc(Nc2ccccc2)[nH]c(=O)c2c1ncn2C1O[C@H](CO)[C@@H](O)C1O (single isomer, unassigned) |  | > 1290 | > 1290 |  | 100 | 300
17 | CCCCCCCCCCCCNc1nc(O)c2ncnc-2c(O)n1 | > 500 | > 1440 | > 1440 | > 500 |  | 
18 | O=c1nc(NCCCCc2ccccc2)[nH]c(=O)c2c1ncn2C1O[C@H](CO)[C@@H](O)C1O (single isomer, unassigned) | > 500 |  |  |  |  | 
19 | CNc1nc(=O)c2c(ncn2C2O[C@H](CO)[C@@H](O)C2O)c(=O)[nH]1 (single isomer, unassigned) | > 300 |  |  |  |  | 
20 | CCCCCNc1nc(=O)c2c(ncn2C2O[C@H](CO)[C@@H](O)C2O)c(=O)[nH]1 (single isomer, unassigned) | > 300 |  |  |  |  | 
21 | O=c1nc(NCCCc2ccccc2)[nH]c(=O)c2c1ncn2C1O[C@H](CO)[C@@H](O)C1O (single isomer, unassigned) | > 500 |  |  |  |  | 
22 | O=c1nc(NCCc2ccccc2)[nH]c(=O)c2c1ncn2C1O[C@H](CO)[C@@H](O)C1O (single isomer, unassigned) | > 500 |  |  |  |  | 
23 | CCCNc1nc(=O)c2c(ncn2C2O[C@H](CO)[C@@H](O)C2O)c(=O)[nH]1 (single isomer, unassigned) | > 300 |  |  |  |  | 
